Source: ChEMBL document CHEMBL4138178, “Green, unexpected synthesis of bis-coumarin derivatives as potent anti-bacterial and anti-inflammatory agents” (2018)
Converted amounts (≈) assume the structure as drawn.

Assays:
Type in all cases: functional
Pseudomonas aeruginosa = experiment: Antibacterial activity against Pseudomonas aeruginosa MTCC 25668 after 24 hrs by broth microdilution method; conditions: MTCC 25668, 24 h
Method in brief: (§1)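 Broth tube dilution in BHI broth, run in triplicate. Strains sub-cultured at 35 °C for 48 h. Inoculum grown in BHI at 35 °C for 2–6 h and adjusted to 0.5 McFarland. Ten-tube serial dilution of compound, 200 µL diluted culture added to each tube. Media plus culture tube as control. Incubated 24 h at 37 °C; MIC read by turbidity.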

Staphylococcus aureus = experiment: Antibacterial activity against Staphylococcus aureus MTCC 12598 after 24 hrs by broth microdilution method; conditions: MTCC 12598, 24 h; method in brief: as §1
Enterococcus faecalis = experiment: Antibacterial activity against Enterococcus faecalis MTCC 35550 after 24 hrs by broth microdilution method; conditions: MTCC 35550, 24 h; method in brief: as §1
Escherichia coli = experiment: Antibacterial activity against Escherichia coli MTCC 443 after 24 hrs by broth microdilution method; conditions: MTCC 443, 24 h; method in brief: as §1
Prevotella intermedia = experiment: Antibacterial activity against Prevotella intermedia after 24 hrs by broth microdilution method
Erythrocyte = experiment: Anti-inflammatory activity in human RBC membranes assessed as inhibition of heat-induced hemolysis at 100 ug/mL incubated for 20 mins at 54 degC by UV-VIS spectrometer analysis relative to control
Method in brief: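 Washed human RBCs as 40% (v/v) stock in isotonic 10 mM sodium phosphate buffer pH 7.4 with 0.9% NaCl. Compound 0.1 mg/mL in isotonic buffer with 30 µL erythrocyte suspension, duplicate sets. One pair heated at 54 °C for 20 min, other held at 0-5 °C. Spun 3 min at 1300 rpm, supernatant absorbance at 540 nm. % inhibition = 100 × [1 − (OD2−OD1)/(OD3−OD1)]; vehicle control.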

Bacillus cereus = experiment: Antibacterial activity against Bacillus cereus after 24 hrs by broth microdilution method

| SMILES | MIC (Pseudomonas aeruginosa) [µg/mL] | MIC (Staphylococcus aureus) [µg/mL] | MIC (Enterococcus faecalis) [µg/mL] | MIC (Escherichia coli) [µg/mL] | MIC (Prevotella intermedia) [µg/mL] | inhibition at 100 µg/mL (Erythrocyte) [%] | MIC (Bacillus cereus) [µg/mL] |
| --- | --- | --- | --- | --- | --- | --- | --- |
| Cc1ccc2oc(=O)cc(C(CC(=O)O)c3c(O)c4ccccc4oc3=O)c2c1 (centres undefined) | 25 (≈ 63.7 µM) | 1.56 (≈ 3.98 µM) | 1.56 (≈ 3.98 µM) | 3.25 (≈ 8.28 µM) | 6.25 (≈ 15.9 µM) | 14.1 | 25 (≈ 63.7 µM) |
| Cc1ccc2c(C3CC(=O)Oc4c3c(=O)oc3ccccc43)cc(=O)oc2c1 (centres undefined) | 25 (≈ 66.8 µM) | 6.25 (≈ 16.7 µM) | 3.25 (≈ 8.68 µM) | 1.56 (≈ 4.17 µM) | 3.25 (≈ 8.68 µM) | 36.8 | 6.25 (≈ 16.7 µM) |
| CCOC(=O)C1=C(N)Oc2c(c(=O)oc3ccccc23)C1c1cc(=O)oc2ccc(OC)cc12 (centres undefined) | 25 (≈ 54.2 µM) | 6.25 (≈ 13.5 µM) | 6.25 (≈ 13.5 µM) | 6.25 (≈ 13.5 µM) | 1.56 (≈ 3.38 µM) | 52.1 | 6.25 (≈ 13.5 µM) |
| Cc1ccc2oc(=O)cc(C3CC(=O)Oc4c3c(=O)oc3ccccc43)c2c1 (centres undefined) | 25 (≈ 66.8 µM) | 12.5 (≈ 33.4 µM) | 6.25 (≈ 16.7 µM) | 1.56 (≈ 4.17 µM) | 3.25 (≈ 8.68 µM) | 31.4 | 50 (≈ 134 µM) |
| O=C(O)CC(c1c(O)c2ccccc2oc1=O)c1cc(=O)oc2ccc(Cl)cc12 (centres undefined) | 25 (≈ 60.6 µM) | 3.25 (≈ 7.87 µM) | 1.56 (≈ 3.78 µM) | 1.56 (≈ 3.78 µM) | 3.25 (≈ 7.87 µM) | 61.2 | 25 (≈ 60.6 µM) |
| N#CC1=C(N)Oc2c(c(=O)oc3ccccc23)C1c1cc(=O)oc2c1ccc1ccccc12 (centres undefined) | 25 (≈ 57.5 µM) | 3.25 (≈ 7.48 µM) | 1.56 (≈ 3.59 µM) | 6.25 (≈ 14.4 µM) | 1.56 (≈ 3.59 µM) | 54.4 | 1.56 (≈ 3.59 µM) |
| O=C(O)CC(c1c(O)c2ccccc2oc1=O)c1cc(=O)oc2c1ccc1ccccc12 (centres undefined) | 6.25 (≈ 14.6 µM) | 6.25 (≈ 14.6 µM) | 1.56 (≈ 3.64 µM) | 3.25 (≈ 7.59 µM) | 25 (≈ 58.4 µM) | 59.1 | 6.25 (≈ 14.6 µM) |
| CCOC(=O)C1=C(N)Oc2c(c(=O)oc3ccccc23)C1c1cc(=O)oc2ccc(Cl)cc12 (centres undefined) | 1.56 (≈ 3.35 µM) | 12.5 (≈ 26.8 µM) | 1.56 (≈ 3.35 µM) | 6.25 (≈ 13.4 µM) | 1.56 (≈ 3.35 µM) | 62.2 | 25 (≈ 53.7 µM) |
| N#CC1=C(N)Oc2c(c(=O)oc3ccccc23)C1c1cc(=O)oc2ccc(Cl)cc12 (centres undefined) | 6.25 (≈ 14.9 µM) | 25 (≈ 59.7 µM) | 3.25 (≈ 7.76 µM) | 6.25 (≈ 14.9 µM) | 6.25 (≈ 14.9 µM) | 43.3 | 25 (≈ 59.7 µM) |
| CCOC(=O)C1=C(N)Oc2c(c(=O)oc3ccccc23)C1c1cc(=O)oc2ccc(C)cc12 (centres undefined) | 6.25 (≈ 14 µM) | 3.25 (≈ 7.3 µM) | 6.25 (≈ 14 µM) | 1.56 (≈ 3.5 µM) | 6.25 (≈ 14 µM) | 42.3 | 6.25 (≈ 14 µM) |
| COc1ccc2oc(=O)cc(C3CC(=O)Oc4c3c(=O)oc3ccccc43)c2c1 (centres undefined) | 6.25 (≈ 16 µM) | 6.25 (≈ 16 µM) | 6.25 (≈ 16 µM) | 3.25 (≈ 8.33 µM) | 25 (≈ 64 µM) | 50.5 | 6.25 (≈ 16 µM) |
| CCOC(=O)C1=C(N)Oc2c(c(=O)oc3ccccc23)C1c1cc(=O)oc2c1ccc1ccccc12 (centres undefined) | 1.56 (≈ 3.24 µM) | 6.25 (≈ 13 µM) | 6.25 (≈ 13 µM) | 1.56 (≈ 3.24 µM) | 6.25 (≈ 13 µM) | 61.2 | 6.25 (≈ 13 µM) |
| O=C1CC(c2cc(=O)oc3ccc(Cl)cc23)c2c(c3ccccc3oc2=O)O1 (centres undefined) | 25 (≈ 63.3 µM) | 6.25 (≈ 15.8 µM) | 3.25 (≈ 8.23 µM) | 6.25 (≈ 15.8 µM) | 6.25 (≈ 15.8 µM) | 70.7 | 25 (≈ 63.3 µM) |
| Cc1ccc2oc(=O)cc(C3C(C#N)=C(N)Oc4c3c(=O)oc3ccccc43)c2c1 (centres undefined) | 25 (≈ 62.8 µM) | 6.25 (≈ 15.7 µM) | 1.56 (≈ 3.92 µM) | 6.25 (≈ 15.7 µM) | 6.25 (≈ 15.7 µM) | 11.2 | 6.25 (≈ 15.7 µM) |
| Cc1ccc2c(C3C(C#N)=C(N)Oc4c3c(=O)oc3ccccc43)cc(=O)oc2c1 (centres undefined) | 1.56 (≈ 3.92 µM) | 1.56 (≈ 3.92 µM) | 6.25 (≈ 15.7 µM) | 1.56 (≈ 3.92 µM) | 6.25 (≈ 15.7 µM) | 69.1 | 1.56 (≈ 3.92 µM) |
| COc1ccc2oc(=O)cc(C(CC(=O)O)c3c(O)c4ccccc4oc3=O)c2c1 (centres undefined) | 1.56 (≈ 3.82 µM) | 3.25 (≈ 7.96 µM) | 1.56 (≈ 3.82 µM) | 1.56 (≈ 3.82 µM) | 6.25 (≈ 15.3 µM) | 23.3 | 6.25 (≈ 15.3 µM) |
| O=C1CC(c2cc(=O)oc3c2ccc2ccccc23)c2c(c3ccccc3oc2=O)O1 (centres undefined) | 1.56 (≈ 3.8 µM) | 25 (≈ 60.9 µM) | 6.25 (≈ 15.2 µM) | 6.25 (≈ 15.2 µM) | 25 (≈ 60.9 µM) | 37.6 | 25 (≈ 60.9 µM) |
| CCOC(=O)C1=C(N)Oc2c(c(=O)oc3ccccc23)C1c1cc(=O)oc2cc(C)ccc12 (centres undefined) | 6.25 (≈ 14 µM) | 12.5 (≈ 28.1 µM) | 6.25 (≈ 14 µM) | 6.25 (≈ 14 µM) | 6.25 (≈ 14 µM) | 69.4 | 25 (≈ 56.1 µM) |
| COc1ccc2oc(=O)cc(C3C(C#N)=C(N)Oc4c3c(=O)oc3ccccc43)c2c1 (centres undefined) | 1.56 (≈ 3.76 µM) | 12.5 (≈ 30.2 µM) | 3.25 (≈ 7.84 µM) | 1.56 (≈ 3.76 µM) | 6.25 (≈ 15.1 µM) | 15.3 | 6.25 (≈ 15.1 µM) |
| Cc1ccc2c(C(CC(=O)O)c3c(O)c4ccccc4oc3=O)cc(=O)oc2c1 (centres undefined) | 6.25 (≈ 15.9 µM) | 3.25 (≈ 8.28 µM) | 3.25 (≈ 8.28 µM) | 3.25 (≈ 8.28 µM) | 25 (≈ 63.7 µM) | 76.4 | 6.25 (≈ 15.9 µM) |
| CC(=O)Oc1ccccc1C(=O)O [ASPIRIN] |  |  |  |  |  | 36.2 |  |
| O=C(O)c1cn(C2CC2)c2cc(N3CCNCC3)c(F)cc2c1=O [CIPROFLOXACIN] |  |  | 6.25 (≈ 18.9 µM) |  | 6.25 (≈ 18.9 µM) |  | 6.25 (≈ 18.9 µM) |
